Experiment [1] deals with Insulin-like growth factor 1 receptor (Homo sapiens) (UniProt P08069). The experiment is described as follows: Inhibition of IGF1R (unknown origin) at 100 nM relative to control. The procedure, abridged: (§1)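 Purified recombinant kinase domains run in ELISA on precoated poly(Glu,Tyr) 4:1 (20 µg/mL) with 10 µM ATP in 50 mM HEPES pH 7.4, 50 mM MgCl2, 0.5 mM MnCl2, 0.2 mM Na3VO4, 1 mM DTT; 1% DMSO control; 60 min at 37 °C. Phosphotyrosine read by PY99 antibody, HRP anti-mouse IgG, OPD/H2O2 at 490 nm; inhibition = [1−A490/A490control]×100%; two separate experiments.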

The target of experiment [2] is Vascular endothelial growth factor receptor 1 (Homo sapiens) (UniProt P17948). Description: Inhibition of VEGFR1 (unknown origin) at 1000 nM relative to control. The procedure, abridged:
(§2)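 ELISA with purified recombinant kinase on plates precoated with poly(Glu,Tyr) 4:1 at 20 µg/mL. ATP 10 µM in HEPES pH 7.4 buffer with MgCl2, MnCl2, Na3VO4 and DTT. Run 60 min at 37 °C. Detected with anti-phosphotyrosine PY99, HRP secondary antibody and o-phenylenediamine, read at 490 nm. Inhibition % = [1 − A490/A490 control]×100. 1% DMSO as negative control.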

Experiment [3] concerns the target Tyrosine-protein kinase ABL1 (Homo sapiens) (UniProt P00519). The experiment is described as follows: Inhibition of ABL (unknown origin) at 10 nM relative to control.
Experiment [4] deals with Platelet-derived growth factor receptor beta (Homo sapiens) (UniProt P09619). The experiment is described as follows: Inhibition of PDGFR-beta (unknown origin) at 1000 nM relative to control. The procedure, abridged: as §2
Experiment [5] deals with Macrophage colony-stimulating factor 1 receptor (Homo sapiens) (UniProt P07333). The experiment is described as follows: Inhibition of CSF-1R (unknown origin) at 100 nM relative to control.
In experiment [6] the target is T1, Ephrin type-B receptor 2 (Homo sapiens) (UniProt P29323).
T1 sequence (whole entry): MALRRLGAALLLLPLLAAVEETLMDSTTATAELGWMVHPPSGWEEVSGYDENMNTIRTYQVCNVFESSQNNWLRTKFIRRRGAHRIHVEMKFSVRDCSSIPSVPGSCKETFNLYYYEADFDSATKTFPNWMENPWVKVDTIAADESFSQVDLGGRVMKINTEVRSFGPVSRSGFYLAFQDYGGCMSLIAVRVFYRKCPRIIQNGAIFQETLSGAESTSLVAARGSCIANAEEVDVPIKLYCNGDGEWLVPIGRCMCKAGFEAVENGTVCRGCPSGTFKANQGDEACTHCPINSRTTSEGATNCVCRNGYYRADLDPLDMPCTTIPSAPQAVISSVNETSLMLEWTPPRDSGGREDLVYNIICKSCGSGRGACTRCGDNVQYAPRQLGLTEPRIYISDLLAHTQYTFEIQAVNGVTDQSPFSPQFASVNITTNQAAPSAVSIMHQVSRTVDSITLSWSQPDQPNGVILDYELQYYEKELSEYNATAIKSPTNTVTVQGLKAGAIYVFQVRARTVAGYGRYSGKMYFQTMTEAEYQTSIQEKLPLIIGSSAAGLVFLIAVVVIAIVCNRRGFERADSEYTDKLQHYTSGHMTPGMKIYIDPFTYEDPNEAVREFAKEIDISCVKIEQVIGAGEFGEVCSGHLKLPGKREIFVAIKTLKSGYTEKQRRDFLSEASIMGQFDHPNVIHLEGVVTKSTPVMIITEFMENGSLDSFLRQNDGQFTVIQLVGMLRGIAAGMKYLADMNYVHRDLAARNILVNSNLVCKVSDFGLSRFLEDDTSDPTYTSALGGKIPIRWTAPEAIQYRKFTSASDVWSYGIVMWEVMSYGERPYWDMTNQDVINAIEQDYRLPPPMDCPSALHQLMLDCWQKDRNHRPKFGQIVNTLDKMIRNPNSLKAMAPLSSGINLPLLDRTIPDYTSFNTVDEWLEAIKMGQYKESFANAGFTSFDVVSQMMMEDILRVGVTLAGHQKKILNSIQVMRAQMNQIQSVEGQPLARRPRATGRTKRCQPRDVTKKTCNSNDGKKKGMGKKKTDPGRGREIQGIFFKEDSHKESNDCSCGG
The experiment is described as follows: Inhibition of EPH-B2 (unknown origin) at 100 nM relative to control. The procedure, abridged:
as §1

In experiment [7] the target is Vascular endothelial growth factor receptor 2 (Homo sapiens) (UniProt P35968). Description: Inhibition of VEGFR2 (unknown origin) at 1000 nM relative to control. The procedure, abridged:
as §2

Experiment [8] has as its target Receptor tyrosine-protein kinase erbB-2 (Homo sapiens) (UniProt P04626). The experiment is described as follows: Inhibition of ErbB2 (unknown origin) at 10 nM relative to control. The procedure, abridged: as §1
The target of experiment [9] is Cyclin-dependent kinase 1 (Homo sapiens) (UniProt P06493). Description: Inhibition of CDK1 (unknown origin) at 1000 nM relative to control.
Experiment [10] concerns the target Receptor tyrosine-protein kinase erbB-2 (Homo sapiens) (UniProt P04626). Description: Inhibition of ErbB2 (unknown origin) at 1000 nM relative to control. The procedure, abridged: as §1
Experiment [11] addresses Hepatocyte growth factor receptor (Homo sapiens) (UniProt P08581). Description: Inhibition of c-Met (unknown origin) at 10 nM relative to control. The procedure, abridged: as §2
Experiment [12] deals with Angiopoietin-1 receptor (Homo sapiens) (UniProt Q02763). The experiment is described as follows: Inhibition of Tie-2 (unknown origin) at 100 nM relative to control. The procedure, abridged:
as §2

Experiment [13] addresses Ephrin type-A receptor 2 (Homo sapiens) (UniProt P29317). Description: Inhibition of EPH-A2 (unknown origin) at 1000 nM relative to control. The procedure, abridged: as §1
In experiment [14] the target is Cyclin-dependent kinase 6 (Homo sapiens) (UniProt Q00534). Description: Inhibition of CDK6 (unknown origin) at 1000 nM relative to control.
Experiment [15] deals with Receptor tyrosine-protein kinase erbB-2 (Homo sapiens) (UniProt P04626). Description: Inhibition of ErbB2 (unknown origin) at 100 nM relative to control. The procedure, abridged:
as §1

Experiment [16] addresses Platelet-derived growth factor receptor beta (Homo sapiens) (UniProt P09619). The experiment is described as follows: Inhibition of PDGFR-beta (unknown origin) at 10 nM relative to control. The procedure, abridged: as §1
The target of experiment [17] is Macrophage colony-stimulating factor 1 receptor (Homo sapiens) (UniProt P07333). The experiment is described as follows: Inhibition of CSF-1R (unknown origin) at 10 nM relative to control.

Chain of Receptor tyrosine-protein kinase erbB-2 (Homo sapiens) (P04626 whole entry): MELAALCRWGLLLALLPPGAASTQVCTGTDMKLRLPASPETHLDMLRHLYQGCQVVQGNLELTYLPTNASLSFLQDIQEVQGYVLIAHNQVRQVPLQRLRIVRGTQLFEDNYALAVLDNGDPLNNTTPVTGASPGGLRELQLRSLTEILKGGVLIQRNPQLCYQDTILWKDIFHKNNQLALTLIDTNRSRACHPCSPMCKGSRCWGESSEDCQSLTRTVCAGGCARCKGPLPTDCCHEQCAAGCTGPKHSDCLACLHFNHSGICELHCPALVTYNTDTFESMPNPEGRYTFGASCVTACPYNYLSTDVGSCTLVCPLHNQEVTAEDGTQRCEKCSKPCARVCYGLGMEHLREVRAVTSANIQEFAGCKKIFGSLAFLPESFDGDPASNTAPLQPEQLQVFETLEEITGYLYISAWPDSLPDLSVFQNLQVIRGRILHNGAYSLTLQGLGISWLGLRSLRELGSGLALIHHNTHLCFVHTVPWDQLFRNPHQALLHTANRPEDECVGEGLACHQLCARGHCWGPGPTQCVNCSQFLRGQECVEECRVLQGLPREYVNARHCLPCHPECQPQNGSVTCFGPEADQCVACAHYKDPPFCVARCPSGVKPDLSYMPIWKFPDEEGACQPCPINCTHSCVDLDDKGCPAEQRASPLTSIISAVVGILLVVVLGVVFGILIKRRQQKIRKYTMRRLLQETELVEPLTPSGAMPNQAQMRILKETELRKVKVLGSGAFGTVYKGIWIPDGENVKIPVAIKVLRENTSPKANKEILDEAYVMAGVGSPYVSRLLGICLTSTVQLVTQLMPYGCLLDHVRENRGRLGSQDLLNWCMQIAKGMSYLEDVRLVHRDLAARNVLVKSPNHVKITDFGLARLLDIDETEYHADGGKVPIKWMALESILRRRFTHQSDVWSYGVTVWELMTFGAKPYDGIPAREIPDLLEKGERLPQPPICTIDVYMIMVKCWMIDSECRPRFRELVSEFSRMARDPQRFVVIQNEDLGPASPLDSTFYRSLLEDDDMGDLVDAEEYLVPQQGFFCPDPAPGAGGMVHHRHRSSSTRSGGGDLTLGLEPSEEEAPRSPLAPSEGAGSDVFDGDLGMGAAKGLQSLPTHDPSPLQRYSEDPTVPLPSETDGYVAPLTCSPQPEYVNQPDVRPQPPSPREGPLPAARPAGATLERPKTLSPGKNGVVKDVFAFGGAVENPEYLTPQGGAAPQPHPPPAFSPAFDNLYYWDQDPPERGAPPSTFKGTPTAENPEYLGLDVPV
Chain of Platelet-derived growth factor receptor beta (Homo sapiens) (P09619 whole entry): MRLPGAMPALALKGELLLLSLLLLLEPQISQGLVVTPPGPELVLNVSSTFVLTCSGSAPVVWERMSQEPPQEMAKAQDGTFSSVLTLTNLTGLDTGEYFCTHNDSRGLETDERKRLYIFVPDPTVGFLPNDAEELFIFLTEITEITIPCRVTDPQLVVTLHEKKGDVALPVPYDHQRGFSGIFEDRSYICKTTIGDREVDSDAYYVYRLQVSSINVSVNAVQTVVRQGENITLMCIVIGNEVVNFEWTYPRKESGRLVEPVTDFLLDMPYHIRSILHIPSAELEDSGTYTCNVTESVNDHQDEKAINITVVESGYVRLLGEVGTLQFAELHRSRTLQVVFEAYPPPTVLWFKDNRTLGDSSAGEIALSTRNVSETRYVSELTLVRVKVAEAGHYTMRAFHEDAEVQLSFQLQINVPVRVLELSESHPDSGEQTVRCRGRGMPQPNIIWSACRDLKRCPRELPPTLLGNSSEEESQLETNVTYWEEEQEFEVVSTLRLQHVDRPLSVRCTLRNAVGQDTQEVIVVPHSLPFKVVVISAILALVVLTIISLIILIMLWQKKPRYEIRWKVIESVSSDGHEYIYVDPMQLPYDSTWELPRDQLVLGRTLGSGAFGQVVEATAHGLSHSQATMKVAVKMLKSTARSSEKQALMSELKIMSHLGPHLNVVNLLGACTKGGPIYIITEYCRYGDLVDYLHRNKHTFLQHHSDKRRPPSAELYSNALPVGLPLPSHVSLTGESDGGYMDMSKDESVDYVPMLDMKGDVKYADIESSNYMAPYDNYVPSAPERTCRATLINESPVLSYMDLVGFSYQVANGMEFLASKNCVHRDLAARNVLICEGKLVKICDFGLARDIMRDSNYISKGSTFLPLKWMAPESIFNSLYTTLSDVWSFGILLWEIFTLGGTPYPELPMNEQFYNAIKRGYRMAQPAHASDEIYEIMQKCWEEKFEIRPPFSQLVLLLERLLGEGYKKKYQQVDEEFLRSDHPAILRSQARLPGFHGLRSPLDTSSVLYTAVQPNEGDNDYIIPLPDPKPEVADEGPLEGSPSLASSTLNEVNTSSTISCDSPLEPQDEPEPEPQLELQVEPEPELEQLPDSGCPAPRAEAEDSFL
Chain of Macrophage colony-stimulating factor 1 receptor (Homo sapiens) (P07333 whole entry): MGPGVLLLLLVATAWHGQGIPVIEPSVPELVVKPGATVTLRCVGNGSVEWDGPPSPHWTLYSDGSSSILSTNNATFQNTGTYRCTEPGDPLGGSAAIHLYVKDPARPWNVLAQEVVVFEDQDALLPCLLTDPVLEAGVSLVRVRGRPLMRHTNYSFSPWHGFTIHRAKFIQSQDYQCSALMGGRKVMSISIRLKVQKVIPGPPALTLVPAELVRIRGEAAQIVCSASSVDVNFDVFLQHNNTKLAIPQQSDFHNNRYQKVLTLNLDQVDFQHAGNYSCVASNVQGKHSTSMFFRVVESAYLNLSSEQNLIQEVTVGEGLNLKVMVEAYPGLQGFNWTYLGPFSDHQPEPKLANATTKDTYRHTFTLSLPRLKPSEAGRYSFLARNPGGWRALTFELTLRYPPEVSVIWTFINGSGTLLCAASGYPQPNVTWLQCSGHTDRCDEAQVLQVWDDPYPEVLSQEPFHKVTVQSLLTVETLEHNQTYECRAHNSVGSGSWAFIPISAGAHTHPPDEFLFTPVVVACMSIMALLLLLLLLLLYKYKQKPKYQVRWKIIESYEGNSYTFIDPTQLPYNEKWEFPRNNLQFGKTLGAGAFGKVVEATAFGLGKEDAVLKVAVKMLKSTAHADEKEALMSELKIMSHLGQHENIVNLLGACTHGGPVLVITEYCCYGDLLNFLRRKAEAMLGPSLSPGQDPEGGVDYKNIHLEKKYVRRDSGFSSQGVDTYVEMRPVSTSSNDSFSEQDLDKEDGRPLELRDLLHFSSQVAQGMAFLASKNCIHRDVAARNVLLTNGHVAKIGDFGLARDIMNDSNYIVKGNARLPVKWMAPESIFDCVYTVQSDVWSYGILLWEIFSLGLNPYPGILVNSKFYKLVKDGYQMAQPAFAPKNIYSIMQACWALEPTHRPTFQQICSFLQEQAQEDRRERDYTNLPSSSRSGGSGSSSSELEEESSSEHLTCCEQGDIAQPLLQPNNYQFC
Chain of Angiopoietin-1 receptor (Homo sapiens) (Q02763 whole entry): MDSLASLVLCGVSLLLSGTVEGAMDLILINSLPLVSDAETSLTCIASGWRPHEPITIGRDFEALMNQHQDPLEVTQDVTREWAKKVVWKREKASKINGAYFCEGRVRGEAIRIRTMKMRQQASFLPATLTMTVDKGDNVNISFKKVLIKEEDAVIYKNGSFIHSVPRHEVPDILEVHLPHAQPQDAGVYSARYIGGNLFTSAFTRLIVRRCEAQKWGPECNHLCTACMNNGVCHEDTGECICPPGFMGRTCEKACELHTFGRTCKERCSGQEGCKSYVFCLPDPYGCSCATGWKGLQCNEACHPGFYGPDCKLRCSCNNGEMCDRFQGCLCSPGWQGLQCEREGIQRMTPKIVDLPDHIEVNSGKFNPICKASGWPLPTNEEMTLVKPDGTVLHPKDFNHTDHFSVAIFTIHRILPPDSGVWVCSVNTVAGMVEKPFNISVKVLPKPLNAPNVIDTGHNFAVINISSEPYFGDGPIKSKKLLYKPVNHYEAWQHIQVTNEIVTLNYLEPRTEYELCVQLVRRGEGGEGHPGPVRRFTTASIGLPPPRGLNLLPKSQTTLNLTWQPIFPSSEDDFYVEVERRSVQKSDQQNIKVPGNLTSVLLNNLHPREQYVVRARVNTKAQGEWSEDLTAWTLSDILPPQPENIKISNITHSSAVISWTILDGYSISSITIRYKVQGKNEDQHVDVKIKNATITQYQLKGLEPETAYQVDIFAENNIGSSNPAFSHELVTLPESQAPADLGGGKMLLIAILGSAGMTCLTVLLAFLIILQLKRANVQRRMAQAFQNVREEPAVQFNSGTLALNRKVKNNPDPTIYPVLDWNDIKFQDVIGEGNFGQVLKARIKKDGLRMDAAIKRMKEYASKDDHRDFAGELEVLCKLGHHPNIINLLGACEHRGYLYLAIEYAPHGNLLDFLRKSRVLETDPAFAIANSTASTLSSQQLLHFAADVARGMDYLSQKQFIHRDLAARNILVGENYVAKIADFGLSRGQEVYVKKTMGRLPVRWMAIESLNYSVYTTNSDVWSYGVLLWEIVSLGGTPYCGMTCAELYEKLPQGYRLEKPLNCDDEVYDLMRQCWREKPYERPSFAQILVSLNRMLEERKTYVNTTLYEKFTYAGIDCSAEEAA
Chain of Cyclin-dependent kinase 6 (Homo sapiens) (Q00534 whole entry): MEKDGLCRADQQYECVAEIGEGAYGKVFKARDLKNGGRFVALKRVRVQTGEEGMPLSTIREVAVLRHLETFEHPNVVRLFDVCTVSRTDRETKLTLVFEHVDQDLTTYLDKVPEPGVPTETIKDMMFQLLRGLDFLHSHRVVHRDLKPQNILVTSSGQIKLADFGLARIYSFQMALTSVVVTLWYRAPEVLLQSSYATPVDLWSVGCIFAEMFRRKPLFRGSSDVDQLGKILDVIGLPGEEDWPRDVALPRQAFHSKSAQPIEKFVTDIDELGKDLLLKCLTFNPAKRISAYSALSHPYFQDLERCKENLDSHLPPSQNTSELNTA
Chain of Cyclin-dependent kinase 1 (Homo sapiens) (P06493 whole entry, looked up): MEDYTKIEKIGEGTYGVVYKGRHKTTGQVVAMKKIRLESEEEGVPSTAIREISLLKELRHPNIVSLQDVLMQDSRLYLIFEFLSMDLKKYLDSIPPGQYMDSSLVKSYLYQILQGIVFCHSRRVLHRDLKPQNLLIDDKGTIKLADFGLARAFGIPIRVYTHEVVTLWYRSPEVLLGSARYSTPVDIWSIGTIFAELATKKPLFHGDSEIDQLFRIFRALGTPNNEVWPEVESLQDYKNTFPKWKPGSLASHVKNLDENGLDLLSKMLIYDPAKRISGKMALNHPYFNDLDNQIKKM

For the molecule `Cc1ccc(C(=O)Nc2cccc(C(F)(F)F)c2)cc1-c1ccc2c(-c3cnn(C4CC4)c3)n[nH]c2c1`, the inhibition came to 8.2% in [1]; 86.6% in experiment [2]; 22% in experiment [3]; 100% in experiment [4]; 83.4% in [5]; 76.7% in experiment [6]. Moreover, the inhibition was 100% in experiment [7]; 8.2% in experiment [8]; 5.6% in [9]; 0% in experiment [10]; 0.2% in [11]; 36.4% in experiment [12]. For the same molecule, the inhibition was found to be 100% in [13]; 5.9% in experiment [14]; 5.6% in experiment [15]; 59.5% in experiment [16]; 65.3% in [17].
